Compound activity (PubChem BioAssay)
MDM2 E3 inh = inhibitors of human Mdm2 E3 ubiquitin ligase; Q00987; signal enhancement, % at 5 µM; 210,000 compounds, 0.11% hits; cell-based MDM2 ubiquitination luciferase reporter, 2 h; 0 = plate control, 100 = twice control, blank-subtracted;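 active = signal enhancement of 30% or more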;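 also: luminescence tracks abundance of the self-degrading MDM2-luciferase fusion protein; higher signal means inhibition of MDM2 E3 ligase activity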
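test system = mammalian cells stably expressing self-ubiquitinating, self-degrading MDM2 E3–luciferase fusion | quantity = 2000 cells/well | incubation = cell settling 4 h, compound treatment 2 h, both 37 °C | signal = luminescence with SteadyLite reagent, 15 min at room temperature | evaluation = % enhancement relative to plate controls after blank subtraction | benchmarks = plate controls and plate blanks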
Mdm2-MdmX inh = inhibitors of human Mdm2/MdmX interaction | O15151+Q00987 | SaOS-2 split-luciferase Mdm2/MdmX complementation, luminescence | inhibition, % at 8 µM | 330,000 compounds, 3% hits;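 active = inhibition of at least 50% at 8 µM in the primary screen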
Target sequence (O15151 whole entry, looked up): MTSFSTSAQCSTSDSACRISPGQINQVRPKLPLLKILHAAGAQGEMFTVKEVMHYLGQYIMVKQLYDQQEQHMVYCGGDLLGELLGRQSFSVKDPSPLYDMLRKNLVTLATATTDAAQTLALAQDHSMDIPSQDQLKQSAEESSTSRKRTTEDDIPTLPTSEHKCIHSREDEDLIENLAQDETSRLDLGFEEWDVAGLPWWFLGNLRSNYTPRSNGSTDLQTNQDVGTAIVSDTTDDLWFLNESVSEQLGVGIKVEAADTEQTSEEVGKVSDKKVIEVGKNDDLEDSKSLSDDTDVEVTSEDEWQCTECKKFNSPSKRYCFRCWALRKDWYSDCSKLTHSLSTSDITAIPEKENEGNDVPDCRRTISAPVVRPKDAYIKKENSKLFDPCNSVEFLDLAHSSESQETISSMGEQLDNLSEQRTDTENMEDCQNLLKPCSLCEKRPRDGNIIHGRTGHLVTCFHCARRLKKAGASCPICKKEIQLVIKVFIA
Target sequence (Q00987 whole entry, looked up): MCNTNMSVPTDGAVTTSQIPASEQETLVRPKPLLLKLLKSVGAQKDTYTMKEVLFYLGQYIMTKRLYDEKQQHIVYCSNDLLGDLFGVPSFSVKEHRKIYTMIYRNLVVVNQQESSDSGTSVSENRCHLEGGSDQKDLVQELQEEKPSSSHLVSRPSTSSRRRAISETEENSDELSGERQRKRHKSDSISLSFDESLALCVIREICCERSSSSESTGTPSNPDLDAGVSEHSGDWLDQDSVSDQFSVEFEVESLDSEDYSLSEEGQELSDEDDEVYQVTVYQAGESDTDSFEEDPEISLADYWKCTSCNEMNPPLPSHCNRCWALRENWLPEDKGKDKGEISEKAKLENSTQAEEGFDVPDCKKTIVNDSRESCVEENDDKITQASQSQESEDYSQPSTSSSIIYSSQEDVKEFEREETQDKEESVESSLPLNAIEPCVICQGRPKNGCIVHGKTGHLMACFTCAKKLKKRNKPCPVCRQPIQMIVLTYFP
Beta2AR agonist = human beta-2 adrenergic receptor agonism by FAP | response, % (concentration not given with the values) | AID 504454 | P07550 | Am2.2-beta2AR cells, FAP receptor internalization, flow cytometry | 340,000 compounds, 0.43% hits;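 active = response above a set limit, near 3 SD of response in nonfluorescent compounds, cut at about 42% in these data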
UPR XBP1 act = adaptive UPR (XBP1) activation; CHO-XBP1 luciferase reporter, IRE1-XBP1 UPR activation, luminescence; percent of tunicamycin response, DMSO as zero; activation, % at 20 µM; 330,000 compounds, 0.33% hits; AID 463104;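 active = versus positive control, 20 µM dose yields 30% or more activation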;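 also: 100% = tunicamycin at 10 µg/mL and 0% = DMSO only wells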
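Material: CHO cell line with stable XBP1 luciferase reporter; schedule: 16-18 h cell attachment at 37 °C, then 6 h compound exposure; signal: glow luminescence from Steady-Glo reagent; medium: serum-containing F12 medium, 10% FBS; benchmarks: tunicamycin 10 µg/mL and vehicle-only wells; read-out: percent activation relative to tunicamycin reference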
UPR CHOP act = activators of apoptotic arm of unfolded protein response (CHOP); 330,000 compounds, 0.34% hits; AID 449763; CHO-CHOP luciferase reporter, UPR activation, luminescence; percent of tunicamycin response over DMSO baseline; activation, % at 10 µM;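 active = at 10 µM dose, activation of 40% or more, normalized to positive control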;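 also: 100% = tunicamycin at 10 µg/mL and 0% = DMSO alone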
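measured by = luciferase luminescence | assay system = CHO-CHOP cells, stable luciferase reporter of PERK-eIF2a-CHOP signalling | amount = 500 reporter cells seeded per well | timing = 6 h compound exposure at 37 °C after overnight seeding | controls = positive tunicamycin 10 µg/mL, negative DMSO alone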
Dynein cargo inh = blocks dynein driven cargo transport along microtubules. 3617.4 mouse cells, GR-EGFP nuclear translocation imaging; test concentration mostly 20 µM; stimulated with dexamethasone, 1 µM; active compounds read low. AID 1381. z-score, hits read low. 220,000 compounds, 0.47% hits;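 active = plate z-score of nuclear minus cytoplasmic receptor signal below a set negative limit, without overly bright fluorescence or cell loss, cut at about -3.5 in these data, passing the limit was not always enough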;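 also: z-score of nuclear minus cytoplasmic ring GR-EGFP intensity difference per well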
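Also added: dexamethasone, 1.0 µM final. Medium: tet-free, stripped-serum medium. Detection: fixed, Hoechst-stained cells imaged at 10x for EGFP. Read-out: nuclear-to-cytoplasmic GR-EGFP distribution per well. Times: induction 48 h, compound 1 h, agonist 30 min.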
Mdm2 MdmX conf = human Mdm2/MdmX binding inhibition, confirmed; 10,000 compounds, 55% hits; shares compounds with Mdm2-MdmX inh; inhibition, % at 8 µM; AID 489028; luminescent assay; in the data active = inhibition above about 40%
Full FLuc ctr = inhibits full-length luciferase, flagging false Mdm2/MdmX hits. inhibition, % at 8 µM. shares compounds with Mdm2-MdmX inh. 6,200 compounds, 77% hits. SaOS-2 full-length luciferase counterscreen, luminescence;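 active = mean inhibition at 8 µM reaching about 37%, which flags the compound as non-specific, limit read from the data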;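 also: p53-null SaOS-2 cells with luciferase driven by a doxycycline-inducible promoter; compound on cells about two nights before reading with doxycycline added after day one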
B2AR ag CP1 = activates human beta-2 adrenergic receptor. shares compounds with Beta2AR agonist. Am2.2-beta2AR cells, FAP surface receptor, flow cytometry; active compounds read low. percent response (surface receptor), % at 10 µM. 1,100 compounds, 25% hits. AID 540358;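 active = surface receptor percent response at or below 58%, roughly 3 SD from nonfluorescent compounds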
FAP fluor counter = counter-screen for beta-2AR agonists: fluorescence in Am2.2 cells; 1,100 tested, under 10 active; AID 588765; calls only at 10 µM; FAP fluorogen flow cytometry, fluorescence counterscreen; active compounds read low; shares compounds with Beta2AR agonist;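 active = percent response below a set limit in fluorescence channel 1 and below 50% in channel 8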
Active calls of the source: *; i = inactive; nt = no result given; ! = a repeat was not active. Sampled rows, rich in hits. Any-hit rate of the full collection: about 3.7%.

SMILES	MDM2 E3 inh	Mdm2-MdmX inh	Beta2AR agonist	UPR XBP1 act	UPR CHOP act	Dynein cargo inh	Mdm2 MdmX conf	Full FLuc ctr	B2AR ag CP1	FAP fluor counter
CCCCc1ccc(NC(=O)CSc2nc(=O)n(CCN(CC)CC)c3c2CCCC3)cc1	nt	87.5*	43.3*	1.2	1.6	nt	53.9*	61.5*	102.9	i
COc1ccc(Cl)cc1NC(=O)COc1ccc(S(=O)(=O)N2CCOCC2)cc1C	nt	68.3*	0.4	7.4	8.0	nt	18.4	nt	74.9	i
COc1cc(CNCCc2c[nH]c3ccccc23)ccc1OCc1ccc(F)cc1	-17.9	99.0*	72.3*	2.9	1.3	-3.95	59.0*	56.6*	55.6*	i
CN(C)c1ccc(C(=O)OCC(=O)Nc2ccc(S(N)(=O)=O)cc2)cc1	1.2	52.9*	47.5*	3.8	5.4	-0.265	-11.9	nt	83.4	i
N=c1n(CC(=O)c2ccc(Br)cc2)c2ccccc2n1Cc1ccccc1	nt	96.7*	73.9*	20.1	7.4	nt	75.5*	55.4*	33.4*	i
CC(C)(C)OC(=O)NCCCC[C@H](NC(=O)c1nc[nH]c1C(=O)NCc1ccccc1)C(=O)OC(C)(C)C	nt	34.7	5.8	-3.9	2.2	0.65	nt	nt	nt	nt
O=C(COC(=O)c1c[nH]c2ccccc12)NC1CCCCC1	nt	7.4	-6.4	-1.4	1.9	nt	nt	nt	nt	nt
O=[N+]([O-])c1ccc(O)c(-c2cc(C(F)(F)F)nc(-c3ccccc3)n2)c1	nt	95.3*	47.7*	-0.1	33.4	nt	99.3*	51.5*	81.4	i
COc1ccc(C[C@H]2CN3C(=NC[C@@H]3Cc3ccc(O)cc3)N2CCNC(=O)c2ccc(C)c(Br)c2)cc1	nt	52.8*	47.3*	2.0	0.6	0.0641	25.7	nt	94.0	i
CCC(=O)NC(c1cccs1)c1ccc2cccnc2c1O (stereo unspecified)	-4.7	81.9*	3.1	5.2	23.2	-0.871	84.3*	23.3	105.4	i
CN(C)CCN(C(=O)c1ccc(C(=O)c2ccccc2)cc1)c1nc2cc3c(cc2s1)OCCO3	nt	2.2	-6.1	-2.9	1.5	nt	nt	nt	nt	nt
O=C(CSc1nnc(COc2ccccc2)o1)N1CCCCC1	nt	-3.0	-6.5	-2.0	-1.6	nt	nt	nt	nt	nt
CCN(CC)CCCNC(=O)CCn1nc(-c2ccccc2)ccc1=O	nt	8.2	-6.6	-1.3	1.4	nt	nt	nt	nt	nt
CC1(C)Cc2c(c(N3CCOCC3)nc3sc4c(=O)[nH]cnc4c23)CS1	7.5	5.7	-7.2	5.0	-1.9	-0.923	nt	nt	nt	nt
COc1ccc(/C=C2\CCC/C(=C\c3ccc(OC)c(OC)c3OC)C2=O)c(OC)c1OC	nt	23.3	12.7	0.1	-0.5	nt	nt	nt	nt	nt
CCC(C)NC(=O)c1c(N)n(/N=C/c2cccnc2)c2nc3ccccc3nc12 (stereo unspecified)	-15.9	64.8*	47.8*	16.6	6.8	0.988	59.5*	60.6*	84.0	i
Cc1cc(C)cc(NC(=O)C2CCN(S(=O)(=O)c3ccc4c(c3)NC(=O)C(C)S4)CC2)c1 (stereo unspecified)	nt	46.6	-2.5	-8.6	-0.5	nt	nt	nt	nt	nt
O=C1/C(=C/c2ccc(O)cc2)SC(=S)N1Cc1cccnc1	5.4	16.8	-15.7	8.7	0.8	-1.06	nt	nt	nt	nt
CC(C)Oc1ccc(C(CCNCc2ccc(O)cc2)c2ccccc2)cc1 (stereo unspecified)	nt	91.2*	33.7	-4.0	0.5	nt	69.7*	57.5*	102.9	i
C[C@H](CO)N1C[C@H](C)[C@@H](CN(C)C(=O)Nc2ccc(C(F)(F)F)cc2)Oc2ccc(NC(=O)Cn3cnnn3)cc2C1=O	nt	8.6	6.9	-3.0	-0.6	nt	nt	nt	nt	nt
CC(C)Cc1nc2oc3c(Cl)ncnc3c2c2c1CCC2	-5.1	100.2*	110.2*	7.9	3.4	-2.62	69.8*	51.1*	19.7*	i
O=C(CCCC(=O)OCC(F)(F)C(F)F)Nc1ccccc1F	-27.7	13.1	-1.9	-4.5	-0.8	-0.684	nt	nt	nt	nt
Cc1c(CN2CCC(CO)(Cc3cccc(C(F)(F)F)c3)CC2)c2ccccc2n1C	-12.4	67.7*	45.5*	2.8	0.0	3.2	42.4*	70.5*	97.2	i
CCN1CCN(c2ccc(S(=O)(=O)N3CCCCC3)cc2NC(=O)c2cc3ccccc3o2)CC1	nt	61.5*	47.9*	0.4	0.6	nt	22.8	nt	115.4	i
CN(Cc1ccc(F)cc1)S(=O)(=O)c1nnc(NC(=O)c2ccccc2)s1	nt	10.0	-5.7	0.7	0.9	nt	nt	nt	nt	nt
SMILES	MDM2 E3 inh	Mdm2-MdmX inh	Beta2AR agonist	UPR XBP1 act	UPR CHOP act	Dynein cargo inh	Mdm2 MdmX conf	Full FLuc ctr	B2AR ag CP1	FAP fluor counter
COc1ccc(-c2cc(C(F)(F)F)nc(SCC(=O)NCc3ccco3)n2)cc1OC	-19.7	9.1	-14.4	0.2	0.7	0.26	nt	nt	nt	nt
CCCN1CCc2c(sc(NC(=O)c3ccc(S(=O)(=O)N4CCN(C(=O)OCC)CC4)cc3)c2C(N)=O)C1	nt	-18.3	-189.9	1.4	1.1	nt	nt	nt	nt	nt
COc1ccc(C=NNc2nc3ccccc3s2)cc1	nt	nt	-0.6	nt	nt	nt	nt	nt	nt	nt
CNCCCC12CCC(c3ccccc31)c1ccccc12	-19.1	59.3*!	29.2	-3.8	0.4	0.049	32.8	nt	94.5	i
CCN(CC(=O)NCc1cccs1)C(=O)c1ccc(OC)c(OC)c1	nt	16.0	-1.8	-1.1	2.1	nt	nt	nt	nt	nt
CCOc1cc(CNc2ccc3c(c2)OCCO3)cc(Br)c1OC	-11.2	75.7*	45.8*	2.9	-4.7	0.479	73.0*	65.5*	86.8	i
CCn1nc(NS(=O)(=O)c2ccccc2)c2cc3cccc(C)c3nc21	2.6	20.3	5.0	1.6	-2.6	0.535	nt	nt	nt	i
O=[N+]([O-])c1cnc(Sc2ccncn2)s1	13.8	97.3*	91.8*	-9.6	-9.0	-5.13*	99.7*	52.1*	15.8*	i
O=C(COc1ccc(S(=O)(=O)N2CCOCC2)cc1)Nc1ccc(Cl)c(C(F)(F)F)c1	-15.7	60.6*	-3.5	-5.3	0.6	-0.783	42.9*	65.4*	114.1	i
CCCCn1c(=N)n(CC(=O)c2ccc(Br)s2)c2ccccc21	-7.4	96.6*	82.1*	3.6	0.8	4.39	59.4*	52.8*	0.9*	i
